Source: ChEMBL document CHEMBL2407035, “Identification of novel chromone based sulfonamides as highly potent and selective inhibitors of alkaline phosphatases” (Eur J Med Chem, 2013)
The source made the active and inactive calls. The calls are words filed in the database; no cut-off is given here.

Columns and labels:
[1] = target: 5'-nucleotidase (Homo sapiens) (UniProt P21589); assay: Inhibition of human Ecto-5'-NT expressed in african green monkey COS7 cells using AMP as substrate at 0.1 mM preincubated for 10 mins measured after 10 mins; assay type: cell-based; settings: COS-7
5'-nucleotidase (Homo sapiens), sequence (P21589 whole entry): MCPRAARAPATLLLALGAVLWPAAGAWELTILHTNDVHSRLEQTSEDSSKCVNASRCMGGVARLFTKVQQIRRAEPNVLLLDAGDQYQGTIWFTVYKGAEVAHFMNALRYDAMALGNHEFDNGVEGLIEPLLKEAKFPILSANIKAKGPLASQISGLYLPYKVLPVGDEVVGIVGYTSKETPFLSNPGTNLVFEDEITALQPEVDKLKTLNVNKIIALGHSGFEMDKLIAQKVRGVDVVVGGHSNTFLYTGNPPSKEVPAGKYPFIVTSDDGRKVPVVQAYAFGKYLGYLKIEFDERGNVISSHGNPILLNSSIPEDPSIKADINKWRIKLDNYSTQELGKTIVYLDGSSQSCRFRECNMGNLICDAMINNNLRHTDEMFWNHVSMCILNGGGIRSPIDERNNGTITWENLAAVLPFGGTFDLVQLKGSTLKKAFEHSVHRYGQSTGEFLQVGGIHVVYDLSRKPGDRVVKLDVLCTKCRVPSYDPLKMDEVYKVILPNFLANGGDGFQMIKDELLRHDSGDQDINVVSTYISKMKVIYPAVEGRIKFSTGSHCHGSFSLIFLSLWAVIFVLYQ
Method in brief: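 Human ecto-5'-NT from membrane extracts of transfected COS-7 cells (6.94 µg/mL). Preincubated with compound 10 min at 37 °C in 10 mM Hepes, 2 mM MgCl₂, 1 mM CaCl₂, pH 7.4. Started with 500 µM AMP, 10 min at 37 °C, stopped at 99 °C for 20 min. Adenosine quantified by capillary electrophoresis, UV at 260 nm, with <10% substrate conversion.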

[2] = Inhibition of porcine kidney […] alkaline phosphatase using p-NPP as substrate treated 10 mins before substrate addition measured after 30 mins by spectrophotometric assay; design: species or system Sus scrofa
Method in brief: (§1)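 Calf intestinal ALP (0.025 U/mL) or TNALP (0.5 U/mL) in 50 mM Tris-HCl, 5 mM MgCl₂, 0.1 mM ZnCl₂, pH 9.5 with compound (1% DMSO final), 10 min. Started with 0.5 mM p-NPP, 30 min at 37 °C, p-nitrophenolate read at 405 nm. Screened at 0.1 mM. Actives (>50%) got 8–10 dilutions, 1 mM to 10 nM, three times in triplicate. IC50 by nonlinear fit, Ki by Cheng–Prusoff.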

[3] = target: T1, Alkaline phosphatase, tissue-nonspecific isozyme (Bos taurus, UniProt P09487); assay: Inhibition of bovine kidney […] alkaline phosphatase using p-NPP as substrate treated 10 mins before substrate addition measured after 30 mins by spectrophotometric assay; method in brief: as §1
T1 sequence (P09487 whole entry): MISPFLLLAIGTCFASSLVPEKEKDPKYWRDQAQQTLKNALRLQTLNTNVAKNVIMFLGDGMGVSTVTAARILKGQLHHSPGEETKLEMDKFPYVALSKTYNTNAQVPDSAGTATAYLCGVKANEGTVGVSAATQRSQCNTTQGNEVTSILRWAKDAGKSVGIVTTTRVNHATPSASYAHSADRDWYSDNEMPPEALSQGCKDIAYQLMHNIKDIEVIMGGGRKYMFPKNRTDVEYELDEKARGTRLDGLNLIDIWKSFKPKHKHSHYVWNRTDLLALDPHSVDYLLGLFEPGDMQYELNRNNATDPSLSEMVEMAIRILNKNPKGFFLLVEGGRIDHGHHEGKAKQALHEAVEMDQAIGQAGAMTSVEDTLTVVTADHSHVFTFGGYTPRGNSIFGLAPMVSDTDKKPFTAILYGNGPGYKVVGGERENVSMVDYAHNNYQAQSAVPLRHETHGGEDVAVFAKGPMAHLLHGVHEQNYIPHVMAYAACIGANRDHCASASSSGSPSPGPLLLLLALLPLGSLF

[4] = target: Intestinal-type alkaline phosphatase (Bos taurus, UniProt P19111); assay: Inhibition of bovine intestinal alkaline phosphatase using p-NPP as substrate treated 10 mins before substrate addition measured after 30 mins by spectrophotometric assay; method in brief: as §1
Intestinal-type alkaline phosphatase, sequence (P19111 whole entry): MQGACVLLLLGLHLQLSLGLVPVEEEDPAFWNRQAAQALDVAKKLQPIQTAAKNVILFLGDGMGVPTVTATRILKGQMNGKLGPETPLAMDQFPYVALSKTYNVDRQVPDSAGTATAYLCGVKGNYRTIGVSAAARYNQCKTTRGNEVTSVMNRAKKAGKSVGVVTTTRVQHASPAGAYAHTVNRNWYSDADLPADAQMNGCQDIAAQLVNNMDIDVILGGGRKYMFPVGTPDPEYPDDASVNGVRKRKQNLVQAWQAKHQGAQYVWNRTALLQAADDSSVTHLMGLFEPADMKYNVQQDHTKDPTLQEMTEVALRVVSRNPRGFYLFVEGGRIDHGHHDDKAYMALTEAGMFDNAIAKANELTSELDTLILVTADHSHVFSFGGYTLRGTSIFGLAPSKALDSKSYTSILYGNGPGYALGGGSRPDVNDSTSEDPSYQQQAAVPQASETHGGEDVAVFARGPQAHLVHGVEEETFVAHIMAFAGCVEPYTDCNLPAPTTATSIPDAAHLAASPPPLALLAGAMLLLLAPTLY

[5] = target: Intestinal-type alkaline phosphatase (Bos taurus) (UniProt P19111); assay: Competitive inhibition of bovine intestinal alkaline phosphatase using p-NPP as substrate by Double-reciprocal plot analysis
Intestinal-type alkaline phosphatase (Bos taurus), sequence (P19111 20-506 limits assumed): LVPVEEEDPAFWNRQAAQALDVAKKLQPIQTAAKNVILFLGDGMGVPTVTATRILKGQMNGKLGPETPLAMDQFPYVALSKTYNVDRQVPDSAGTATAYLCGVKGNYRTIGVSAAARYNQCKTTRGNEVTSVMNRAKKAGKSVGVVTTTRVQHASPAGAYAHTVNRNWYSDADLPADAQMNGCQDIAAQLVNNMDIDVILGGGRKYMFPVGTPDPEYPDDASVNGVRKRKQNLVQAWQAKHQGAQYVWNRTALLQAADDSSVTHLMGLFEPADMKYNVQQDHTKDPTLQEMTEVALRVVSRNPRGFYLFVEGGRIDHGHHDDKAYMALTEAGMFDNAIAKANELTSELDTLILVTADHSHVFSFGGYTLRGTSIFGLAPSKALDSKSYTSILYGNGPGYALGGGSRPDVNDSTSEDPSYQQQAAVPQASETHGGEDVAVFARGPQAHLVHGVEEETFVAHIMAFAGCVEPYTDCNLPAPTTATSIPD
Method in brief: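 Calf intestinal ALP kinetics: initial velocities measured with 4-NPP at 0.01-1 mM and inhibitor at 0, 100 and 300 nM. Double-reciprocal plots (1/[S] vs 1/v) were used to assign the inhibition mode. Buffer is 50 mM Tris-HCl, 5 mM MgCl₂, 0.1 mM ZnCl₂, pH 9.5, read at 405 nm.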

Row | Structure (SMILES) | inhibition [1] [%] | Ki [2] [µM] | Ki [3] [µM] | Ki [4] [µM] | inhibition [5]
1 | CCOC1Oc2ccccc2C(=O)/C1=C\Nc1cccc(S(N)(=O)=O)c1 (centres undefined) | 0 | 41.7 | 41 | 33.5 | –
2 | CCOC1Oc2ccc(CC)cc2C(=O)/C1=C\Nc1ccc(S(N)(=O)=O)cc1 (centres undefined) | 13 | 68.8 | 60 | 2.6 | –
3 | CCOC1Oc2ccccc2C(=O)/C1=C/Nc1ccc(S(=O)(=O)Nc2ccc(OC)nn2)cc1 (centres undefined) | 0 | 52.5 | 38 | 7.8 | –
4 | CCOC1Oc2c(Br)cc(Br)cc2C(=O)/C1=C\Nc1ccc(S(N)(=O)=O)cc1 (centres undefined) | 43 | 55.3 | 63 | 5.1 | –
5 | CCOC1Oc2ccc(CC)cc2C(=O)/C1=C\Nc1ccccc1S(N)(=O)=O (centres undefined) | 4 | 18 | 29 | 0.4 | –
6 | CCOC1Oc2ccc(Br)cc2C(=O)/C1=C/Nc1ccc(S(=O)(=O)Nc2ccccn2)cc1 (centres undefined) | 0 | 73.6 | 74 | 9.3 | –
7 | CCOC1Oc2ccc(F)cc2C(=O)/C1=C\Nc1ccc(S(N)(=O)=O)cc1 (centres undefined) | 16 | 66.8 | 220 | 1.43 | –
8 | CCOC1Oc2ccc(Br)cc2C(=O)/C1=C\Nc1ccc(S(N)(=O)=O)cc1 (centres undefined) | 52 | 44.6 | 48 | 0.41 | –
9 | O=c1c(C2Nc3ccccc3S(=O)(=O)N2)coc2ccccc12 (centres undefined) | 0 | 21.3 | 27 | 0.049 | –
10 | O=c1c(C2Nc3ccccc3S(=O)(=O)N2)coc2ccc(F)cc12 (centres undefined) | 0 | 2.8 | 43 | 0.78 | –
11 | CCOC1Oc2c(Br)cc(Br)cc2C(=O)/C1=C\Nc1ccccc1S(N)(=O)=O (centres undefined) | 63 | 11.7 | 29 | 0.2 | –
12 | CCOC1Oc2ccc(Br)cc2C(=O)/C1=C\Nc1cccc(S(N)(=O)=O)c1 (centres undefined) | 0 | 51.3 | 44 | 8.7 | –

Stronger by Ki [3], values ahead:

Row | inhibition [1] [%] | Ki [2] [µM] | Ki [3] [µM] | Ki [4] [µM] | inhibition [5] | Structure (SMILES)
13 | 30 | 20.1 | 16.8 | 2.1 | – | CCOC1Oc2ccc(CC)cc2C(=O)/C1=C\Nc1cccc(S(N)(=O)=O)c1 (centres undefined)
14 | 0 | 35.4 | 23 | 7.8 | – | CCOC1Oc2ccccc2C(=O)/C1=C/Nc1ccc(S(=O)(=O)Nc2cc(OC)nc(OC)n2)cc1 (centres undefined)
15 | 0 | 31.8 | 21 | 0.01 | – | CCOC1Oc2ccc(F)cc2C(=O)/C1=C/Nc1ccc(S(=O)(=O)Nc2nnc(C)s2)cc1 (centres undefined)
16 | 0 | – | 0.13 | 0.021 | Active | O=c1c(C2Nc3ccccc3S(=O)(=O)N2)coc2ccc(Br)cc12 (centres undefined)
17 | 5.7 | 10.9 | 6.8 | 90.6 | – | CCOC1Oc2ccccc2C(=O)/C1=C\Nc1ccc(S(N)(=O)=O)cc1 (centres undefined)
18 | 0 | 19.9 | 18 | 17.1 | – | CCOC1Oc2ccc(F)cc2C(=O)/C1=C\Nc1cccc(S(N)(=O)=O)c1 (centres undefined)
19 | 54 | 67.9 | 26 | 0.8 | – | CCOC1Oc2c(Br)cc(Br)cc2C(=O)/C1=C\Nc1cccc(S(N)(=O)=O)c1 (centres undefined)
20 | 0 | 21.2 | 22 | 0.41 | – | CCOC1Oc2ccccc2C(=O)/C1=C/Nc1ccc(S(=O)(=O)Nc2ccccn2)cc1 (centres undefined)
21 | 26 | 0.079 | 0.25 | 0.085 | – | CCOC1Oc2ccccc2C(=O)/C1=C/Nc1ccc(S(=O)(=O)Nc2nnc(C)s2)cc1 (centres undefined)
